LYPLA2 counter: LYPLA2 inhibitors, primary screen, counter-screen for PME1 inhibitor project, biochemical, fluorescence polarization, FP-Rh probe ABPP. recombinant LYPLA2. inhibition, % at 5.9 µM. hit rate 0.38% among 320,000. AID 2177, 2009;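 active = inhibition above the screen-wide mean plus 3 SD, limit set per campaign, cut at about 26% in these data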;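 also: 0% = LYPLA2 with DMSO and 100% = wells lacking LYPLA2 enzyme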
RBBP9 inh: human RBBP9 inhibitors, primary screen, biochemical, fluorescence polarization, FP-Rh probe, HTS; Serine hydrolase RBBP9 (Homo sapiens), O75884; hit rate 0.2% among 220,000; inhibition, % at 7.94 µM; recombinant RBBP9;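 active = inhibition above the campaign mean of all tested compounds plus 3 SD, cut at about 14% in these data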;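 also: plate controls were DMSO wells with RBBP9 for no effect and wells lacking RBBP9 protein for full effect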
Target sequence (O75884 whole entry, looked up): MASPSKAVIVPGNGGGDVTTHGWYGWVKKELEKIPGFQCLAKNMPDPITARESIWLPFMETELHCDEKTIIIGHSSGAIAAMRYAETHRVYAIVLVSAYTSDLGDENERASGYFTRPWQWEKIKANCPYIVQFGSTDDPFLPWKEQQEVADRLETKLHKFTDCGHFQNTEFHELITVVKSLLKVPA
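Measured by – fluorescence polarization · Test system – RBBP9 protein · Input – 2.5 µM RBBP9 dispensing solution, before mixing · Measure – percent inhibition from mP, scaled between DMSO and no-protein wells · Benchmarks – DMSO-treated enzyme wells and wells lacking RBBP9 · Times – preincubation 30 min plus labeling 45 min at 25 °C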
PAD4 FP inh: human PAD4 inhibitors, primary screen, biochemical, fluorescence polarization, 1536-well format | Protein-arginine deiminase type-4 (Homo sapiens), Q9UM07 | recombinant PAD4, RCA probe fluorescence polarization | inhibition, % at 6.36 µM | hit rate 0.41% among 330,000 | AID 485272, 2010;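 active = percent inhibition above a cutoff equal to the mean of all tested compounds plus 3 SD, cut at about 15% in these data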;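 also: 0% = PAD4 with RCA probe and DMSO and 100% = probe without PAD4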
PME-1 primary: PME-1 inhibitors via competitive probe labeling, primary screen, biochemical, fluorescence polarization, FP-Rh probe, HTS; inhibition, % at 5.9 µM; AID 2130, 2009; recombinant PME-1; hit rate 0.53% among 320,000;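 active = inhibition above the campaign mean of all compounds plus 3 SD, cut at about 26% in these data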;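 also: competitive labeling of PME-1 active site by serine hydrolase directed probe; 0% = PME-1 with DMSO and 100% = wells lacking PME-1 enzyme; inhibitors block probe labeling so polarization falls and inhibition rises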
Fam108B inh: mouse Fam108B serine hydrolase inhibitors, primary screen, counter-screen for RBBP9 inhibitor project, biochemical, fluorescence polarization | recombinant Fam108B, FP-Rh probe fluorescence polarization | inhibition, % at 9.51 µM | hit rate 0.33% among 300,000;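 active = inhibition above the screen mean inhibition plus 3 SD, computed separately per campaign, cut at about 18% in these data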;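 also: inhibitors lower polarization as less probe binds the enzyme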
LYPLA1 counter: LYPLA1 inhibitors, primary screen, counter-screen for PME1 inhibitor project, biochemical, fluorescence polarization, FP-Rh probe ABPP. recombinant LYPLA1. inhibition, % at 5.9 µM. hit rate 0.16% among 320,000. Acyl-protein thioesterase 1 (Homo sapiens), O75608;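 active = inhibition above the mean of all tested compounds plus 3 SD, set per campaign, cut at about 14% in these data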;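 also: inhibitors block serine hydrolase probe labeling of LYPLA1 so polarization falls; 0% = enzyme with DMSO and 100% = wells lacking LYPLA1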
Target sequence (O75608 whole entry, looked up): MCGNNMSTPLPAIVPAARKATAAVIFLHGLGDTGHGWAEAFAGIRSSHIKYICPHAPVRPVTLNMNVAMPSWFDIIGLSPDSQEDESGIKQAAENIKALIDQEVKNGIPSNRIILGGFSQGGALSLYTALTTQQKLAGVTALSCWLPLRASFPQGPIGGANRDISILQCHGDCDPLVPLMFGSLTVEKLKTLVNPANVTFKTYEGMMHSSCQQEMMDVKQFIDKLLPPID
Active calls of the source: *; x = no result shown. Compounds with a hit are over-represented: about 1.3% of the library has one in this group of screens.

SMILES | LYPLA2 counter | RBBP9 inh | PAD4 FP inh | PME-1 primary | Fam108B inh | LYPLA1 counter
O=C(CCN1CCCCCC1)c1ccccc1 | 6 | 18* | -3 | -3 | -4 | 0
COc1ccc(/C=C2\Sc3ccc(C(=O)N4CCN(Cc5ccccc5)CC4)cc3N(C)C2=O)cc1OC | 6 | x | 4 | 42* | -2 | -2
CCOC(=O)C(CCCCCOc1ccccc1[N+](=O)[O-])C(=O)OCC | -5 | 1 | -4 | 7 | 5 | -3
COC(=O)N1C(=O)[C@](c2ccccc2)(C2CCCCC2)N1C(=O)OC | 7 | x | -5 | 71* | -2 | 1
CN1C(N)=NC(=O)/C1=C\c1ccc(Br)cc1 | -3 | x | -5 | 0 | -3 | -7
COc1cccc(/C=C/C(=O)N2CCN(S(=O)(=O)c3ccccc3)CC2)c1OC | 1 | 2 | 0 | 2 | -2 | 9
CCN(C(=O)Cn1cc(C(=O)C(=O)N2CCOCC2)c2ccccc21)c1ccccc1 | 6 | x | 4 | 7 | 3 | 0
Nc1ccc(Nc2nc3ccccc3[nH]2)cc1 | 5 | x | -2 | 40* | 17 | -8
CC1(OC(=O)c2ccc(Cl)nc2)C(=O)C=C2C=C(C3CC3)OC=C2C1=O (configuration not stated) | 21 | x | 14 | 25 | 20* | 21*
Cn1cc(C(=O)N/N=C/C2=C(N3CCOCC3)C(=C\c3ccccc3)/CC2)ccc1=O | -1 | -6 | 0 | 5 | -1 | 1
CS(=O)(=O)N(CC(=O)N1CCCC1)c1ccccc1Br | 6 | x | -2 | -3 | 0 | 4
O=C(OCCN(C1=NS(=O)(=O)c2ccccc21)c1ccc(Cl)cc1)c1ccco1 | -3 | -3 | -3 | 27* | 1 | -4
CCCc1c(O)nc(SCC(=O)N2CCCCC2)[nH]c1=O | 1 | x | -3 | 0 | 0 | -2
COC(=O)C(O)(NC(=O)c1ccncc1)C(F)(F)F (configuration not stated) | 1 | -2 | 4 | -3 | 1 | 4
COc1cc(C(=O)Nc2c(C(=O)O)[nH]c3ccc(Br)cc23)cc(OC)c1OC | 0 | x | -1 | 31* | 9 | 12
O=C(O)c1ccc(-c2ccc(/C=N/Nc3ccc([N+](=O)[O-])cc3)o2)cc1 | 24 | 2 | -8 | 47* | 14 | 4
COC(=O)c1c(NC(=S)NN2CCN(C)CC2)sc2c1CCC(C)C2 (configuration not stated) | 0 | -6 | -3 | 8 | 2 | 0
Cc1[nH]c2ccccc2c1/C=N/NC(=O)c1ccccc1 | 7 | x | 2 | 1 | -2 | 0
CCCCCCn1c(=O)[nH]c2nc3cc(N)ccc3nc2c1=O | 7 | 0 | 13 | 30* | 7 | 1
O=[N+]([O-])c1cccc(C2Nc3cccc4cccc(c34)N2)c1 | 2 | 11 | 0 | 21 | 21* | -5
O=C1c2ccccc2NC(c2ccco2)N1O (configuration not stated) | 5 | 9 | -4 | -3 | -5 | 2
N#Cc1cccc(NS(=O)(=O)c2ccc(S(=O)(=O)N3CCOCC3)cc2)c1 | 0 | x | -3 | 0 | x | -2
CCCn1c(N)c(C(=O)CN(C)CC(=O)Nc2ccccc2CC)c(=O)[nH]c1=O | 2 | x | 3 | 33* | x | 5
COC/C=C/C1=CC2=CC(=O)C(C)(OC(=O)c3cnc4ccccc4n3)C(=O)C2=CN1CCc1ccccn1 (configuration not stated) | -5 | x | 34* | 2 | 7 | 5
Cc1ccc(NC2=C/C(=N/S(=O)(=O)c3cccs3)c3ccccc3C2=O)cc1 | -3 | 0 | 11 | 4 | 8 | -1
O=C(O)Cn1cc(/C=c2/sc3nc4ccccc4n3c2=O)c2ccccc21 | -3 | 3 | -5 | 31* | 9 | -1
